{
  "source": "ChEMBL document CHEMBL3861950",
  "about": "“Design, synthesis and evaluation of novel 19F magnetic resonance sensitive protein tyrosine phosphatase inhibitors” (Medchemcomm, 2016)",
  "key": {"[1]": {"assay": "Selectivity ratio of IC50 for recombinant PTP1B (unknown origin) to IC50 for recombinant Mycobacterium tuberculosis PTPB"}, "[2]": {"target": "T1, Receptor-type tyrosine-protein phosphatase C (Homo sapiens, UniProt P08575)", "T1 sequence (P08575 whole entry)": "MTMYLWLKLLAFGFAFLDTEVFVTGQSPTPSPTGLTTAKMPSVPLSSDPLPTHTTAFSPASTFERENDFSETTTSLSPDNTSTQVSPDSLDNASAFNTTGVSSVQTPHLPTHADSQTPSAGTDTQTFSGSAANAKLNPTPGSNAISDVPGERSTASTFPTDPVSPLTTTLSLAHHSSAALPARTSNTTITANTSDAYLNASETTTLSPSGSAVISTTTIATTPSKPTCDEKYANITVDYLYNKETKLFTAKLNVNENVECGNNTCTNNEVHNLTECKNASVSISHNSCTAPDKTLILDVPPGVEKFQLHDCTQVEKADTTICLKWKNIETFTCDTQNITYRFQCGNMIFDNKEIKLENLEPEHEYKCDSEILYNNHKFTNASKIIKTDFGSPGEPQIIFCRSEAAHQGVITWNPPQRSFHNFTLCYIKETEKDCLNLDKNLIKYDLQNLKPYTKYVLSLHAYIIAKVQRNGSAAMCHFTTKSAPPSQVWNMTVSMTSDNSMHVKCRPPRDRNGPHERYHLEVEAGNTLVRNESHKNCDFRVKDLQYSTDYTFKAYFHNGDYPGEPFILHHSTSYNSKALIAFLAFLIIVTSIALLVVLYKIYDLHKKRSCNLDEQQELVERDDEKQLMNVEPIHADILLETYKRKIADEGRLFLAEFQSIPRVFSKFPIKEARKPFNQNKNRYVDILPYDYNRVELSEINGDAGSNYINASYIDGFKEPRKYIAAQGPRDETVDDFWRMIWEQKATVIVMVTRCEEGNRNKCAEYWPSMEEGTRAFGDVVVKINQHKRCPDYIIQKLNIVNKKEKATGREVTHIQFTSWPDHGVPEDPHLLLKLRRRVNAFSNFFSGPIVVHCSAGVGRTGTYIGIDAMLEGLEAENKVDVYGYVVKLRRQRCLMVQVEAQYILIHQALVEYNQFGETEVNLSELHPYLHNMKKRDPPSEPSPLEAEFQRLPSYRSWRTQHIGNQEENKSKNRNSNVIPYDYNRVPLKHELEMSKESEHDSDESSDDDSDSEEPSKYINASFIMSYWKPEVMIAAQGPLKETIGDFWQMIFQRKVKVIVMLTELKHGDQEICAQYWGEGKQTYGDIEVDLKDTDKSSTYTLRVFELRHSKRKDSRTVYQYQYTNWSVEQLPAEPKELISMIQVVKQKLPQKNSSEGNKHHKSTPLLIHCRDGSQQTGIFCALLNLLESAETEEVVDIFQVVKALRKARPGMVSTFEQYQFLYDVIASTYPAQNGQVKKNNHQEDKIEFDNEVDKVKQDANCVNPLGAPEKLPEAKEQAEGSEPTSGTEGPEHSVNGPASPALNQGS", "assay": "Inhibition of recombinant CD45 (unknown origin) using pNPP as substrate by spectrophotometric method", "outline": "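Recombinant PTP prepared in-house, assayed with pNPP substrate in 50 mM 3,3-dimethylglutarate buffer pH 7.0 containing 1 mM EDTA and 150 mM NaCl at 25 °C, in 96-well format. p-Nitrophenol product was quantified by absorbance at 405 nm. Non-enzymatic pNPP hydrolysis was corrected using a no-enzyme control.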"}, "[3]": {"assay": "Selectivity ratio of IC50 for recombinant FAP1 (unknown origin) to IC50 for recombinant Mycobacterium tuberculosis PTPB"}, "[4]": {"assay": "Selectivity ratio of IC50 for recombinant LYP (unknown origin) to IC50 for recombinant Mycobacterium tuberculosis PTPB"}},
  "note": "pIC50: −log10 of the molar value.",
  "data": [
    {"smiles": "Cc1ccc(S(=O)(=O)NNC(=O)COc2ccc3cc(C(O)(C(F)(F)F)C(F)(F)F)c(O)cc3c2)cc1", "values": [
      {"measurement": "Ratio IC50", "setting": "[1]", "value": "> 7"},
      {"measurement": "pIC50", "setting": "[2]", "value": 4.79},
      {"measurement": "Ratio IC50", "setting": "[3]", "value": "> 7"},
      {"measurement": "Ratio IC50", "setting": "[4]", "value": "> 7"}
    ]}
  ]
}
